SMILES strings stand for the structures.

The term inhibition denotes the drop in the measured response relative to a control, in per cent.

The species entered for the first assay is Mus musculus. Briefly: Analgesic activity in Swiss mouse assessed as reaction time after 60 mins by hot plate test. In kind it is functional.
Settings: not given
An outline of the steps:
(§1)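 Swiss mice of both sexes, 25–30 g, were housed at 22 ± 1 °C on a 12 h light/dark cycle with free access to diet and water. Hot-plate testing followed Turner's method.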
In the case of `O=c1c2c(-c3ccc(Cl)cc3)c3c(nc2nc2[nH]nc([C@H](O)[C@@H](O)[C@@H](O)[C@H](O)CO)n12)/C(=C/c1ccc(Cl)cc1)CCC3`, the Activity is 5.45 s.

For the next assay, the system named is Rattus norvegicus. Briefly: Antiinflammatory activity in Sprague-Dawley rat assessed as inhibition of carrageenan-induced paw edema after 3 hrs.
Settings: not given
In kind it is functional. In outline:
(§2)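 Adult female Sprague-Dawley rats, 150–180 g, were used (n = 6 per group). Paw volume increase after carrageenan was read at 1, 2, 3 and 4 h. % edema inhibition was calculated against untreated controls. The reference drug was given orally at 10 mg/kg as an aqueous suspension.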
For orientation: In the carrageenan paw model, swelling and tenderness develop within hours.
Take `O=c1c2c(-c3ccc(Cl)cc3)c3c(nc2nc2[nH]nc([C@H](O)[C@@H](O)[C@@H](O)[C@H](O)CO)n12)/C(=C/c1ccc(Cl)cc1)CCC3`: the “inhibition (INH)” value turned out to be 49.27%.

A further assay has as its system Rattus norvegicus. In words: Antiinflammatory activity in Sprague-Dawley rat assessed as inhibition of carrageenan-induced paw edema after 4 hrs.
Settings: not given
The assay is classed as functional. In outline: as §2
Regarding `O=c1c2c(-c3ccc(Cl)cc3)c3c(nc2nc2[nH]nc([C@H](O)[C@@H](O)[C@@H](O)[C@H](O)CO)n12)/C(=C/c1ccc(Cl)cc1)CCC3`, the “inhibition (INH)” value is 50%.

The test system of the next assay is Pseudomonas aeruginosa. Briefly: Antibacterial activity against Pseudomonas aeruginosa ATCC 10145 at 100 ug/disk after 24 to 48 hrs by agar disk diffusion method. The assay is classed as functional. To be noted: read-out: DIZ. An outline of the steps:
(§3)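 Agar disc diffusion used sterile 5 mm filter-paper discs loaded with 100 µg per disc, with DMSO as solvent. Plates were incubated 24–28 h at 37 °C and inhibition zone diameters measured: 6–10 mm slight, 11–15 mm moderate, >15 mm high. For MIC, discs carried varying amounts, and MIC was the lowest amount giving no visible growth.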
As to `O=c1c2c(-c3ccc(Cl)cc3)c3c(nc2nc2[nH]nc([C@H](O)[C@@H](O)[C@@H](O)[C@H](O)CO)n12)/C(=C/c1ccc(Cl)cc1)CCC3`, the zone of inhibition at 100 µg/disc was 19 mm.

Tested on in another assay: not listed separately
Briefly: Antioxidant activity assessed as inhibition of ABTS-oxidation in 0.1 M phosphate buffer at pH 7. In kind it is functional.
Settings: not given
An outline of the steps: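 ABTS (60 µM, 2 mL) was mixed with MnO2 (25 mg/mL) in 0.1 M phosphate buffer pH 7, then shaken, centrifuged and filtered. Radical solution A734 was set to about 0.5. MeOH/buffer served as negative control.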
As for `O=c1c2c(-c3ccc(Cl)cc3)c3c(nc2nc2[nH]nc([C@H](O)[C@@H](O)[C@@H](O)[C@H](O)CO)n12)/C(=C/c1ccc(Cl)cc1)CCC3`, the inhibition was found to be 83.7%.

In the next assay the test system is Rattus norvegicus. Briefly: Antiinflammatory activity in Sprague-Dawley rat assessed as inhibition of carrageenan-induced paw edema after 1 hr. In kind it is functional.
Settings: not given
An outline of the steps: as §2
For the compound `O=c1c2c(-c3ccc(Cl)cc3)c3c(nc2nc2[nH]nc([C@H](O)[C@@H](O)[C@@H](O)[C@H](O)CO)n12)/C(=C/c1ccc(Cl)cc1)CCC3`, the “inhibition (INH)” value is on record as 50%.

In the next assay the test system is Candida albicans. In words: Antimicrobial activity against Candida albicans ATCC 14053 at 100 ug/disk after 5 days by agar disk diffusion method. To be noted: ATCC 14053, 120 h, read-out: DIZ. The assay is classed as functional. A general note: Agar diffusion results depend on both activity and mobility in agar.
As to `O=c1c2c(-c3ccc(Cl)cc3)c3c(nc2nc2[nH]nc([C@H](O)[C@@H](O)[C@@H](O)[C@H](O)CO)n12)/C(=C/c1ccc(Cl)cc1)CCC3`, the zone of inhibition at 100 µg/disc was 11 mm.

Another assay has as its system Nucleic Acid. Briefly: Inhibition of bleomycin-induced DNA damage assessed as absorbance at 532 nm after 1 hr at 37 degC. In kind it is nucleic-acid assay.
Settings: not given
In outline:
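The 0.5 mL reaction contained calf thymus DNA (0.5 mg/mL), bleomycin sulfate (0.05 mg/mL), MgCl2 (5 mM), FeCl3 (50 µM) and compound at varying concentrations. After 1 h at 37 °C, the reaction was stopped with EDTA. TBA (1%) and HCl (25%) were added, followed by 10 min at 80 °C. After centrifugation, DNA damage was read as A532.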
Turning to `O=c1c2c(-c3ccc(Cl)cc3)c3c(nc2nc2[nH]nc([C@H](O)[C@@H](O)[C@@H](O)[C@H](O)CO)n12)/C(=C/c1ccc(Cl)cc1)CCC3`, the deltaA came out at 0.029.

In the next assay the test system is Rattus norvegicus. Briefly: Antiinflammatory activity in Sprague-Dawley rat assessed as inhibition of carrageenan-induced paw edema after 2 hrs. The assay is classed as functional.
Settings: not given
In outline:
as §2
Take `O=c1c2c(-c3ccc(Cl)cc3)c3c(nc2nc2[nH]nc([C@H](O)[C@@H](O)[C@@H](O)[C@H](O)CO)n12)/C(=C/c1ccc(Cl)cc1)CCC3`: the “inhibition (INH)” value amounted to 56%.

The next assay is filed under the species Mus musculus. Briefly: Analgesic activity in Swiss mouse assessed as reaction time after 30 mins by hot plate test. In kind it is functional.
Settings: not given
In outline:
as §1
In the case of `O=c1c2c(-c3ccc(Cl)cc3)c3c(nc2nc2[nH]nc([C@H](O)[C@@H](O)[C@@H](O)[C@H](O)CO)n12)/C(=C/c1ccc(Cl)cc1)CCC3`, the Activity was determined as 3.767 s.

The species entered for the next assay is Mus musculus. Briefly: Analgesic activity in Swiss mouse assessed as reaction time after 90 mins by hot plate test. In kind it is functional.
Settings: not given
An outline of the steps: as §1
A general note: Thermal pain tests record how soon the animal reacts.
Turning to `O=c1c2c(-c3ccc(Cl)cc3)c3c(nc2nc2[nH]nc([C@H](O)[C@@H](O)[C@@H](O)[C@H](O)CO)n12)/C(=C/c1ccc(Cl)cc1)CCC3`, the Activity was determined as 6.767 s.

For a further assay, the system named is Escherichia coli. Briefly: Antibacterial activity against Escherichia coli ATCC 23566 at 100 ug/disk after 24 to 48 hrs by agar disk diffusion method. In kind it is functional. Conditions: read-out: DIZ. In outline: as §3
On to `O=c1c2c(-c3ccc(Cl)cc3)c3c(nc2nc2[nH]nc([C@H](O)[C@@H](O)[C@@H](O)[C@H](O)CO)n12)/C(=C/c1ccc(Cl)cc1)CCC3`, for which the zone of inhibition at 100 µg/disc is 20 mm.

Another assay deals with Staphylococcus aureus. Briefly: Antibacterial activity against Staphylococcus aureus ATCC 25923 at 100 ug/disk after 24 to 48 hrs by agar disk diffusion method. In kind it is functional. Conditions: read-out: DIZ. An outline of the steps: as §3
In the case of `O=c1c2c(-c3ccc(Cl)cc3)c3c(nc2nc2[nH]nc([C@H](O)[C@@H](O)[C@@H](O)[C@H](O)CO)n12)/C(=C/c1ccc(Cl)cc1)CCC3`, the zone of inhibition at 100 µg/disc was 20 mm.

Tested on in another assay: not listed separately
In words: Antioxidant activity in Sprague-Dawley rat erythrocytes assessed as ABTS-induced hemolysis after 1 hr. Details: concentration or dose not given beside the values.
Settings: not given
The assay is classed as functional, Erythrocyte.
As for `O=c1c2c(-c3ccc(Cl)cc3)c3c(nc2nc2[nH]nc([C@H](O)[C@@H](O)[C@@H](O)[C@H](O)CO)n12)/C(=C/c1ccc(Cl)cc1)CCC3`, the Activity was found to be 4.01%.

A further assay has as its system Aspergillus fumigatus. Briefly: Antimicrobial activity against Aspergillus fumigatus ATCC 96918 at 100 ug/disk after 5 days by agar disk diffusion method. The assay is classed as functional. Conditions: ATCC 96918, 120 h, read-out: DIZ.
For `O=c1c2c(-c3ccc(Cl)cc3)c3c(nc2nc2[nH]nc([C@H](O)[C@@H](O)[C@@H](O)[C@H](O)CO)n12)/C(=C/c1ccc(Cl)cc1)CCC3`, the zone of inhibition at 100 µg/disc is 7 mm.

The values are drawn from ChEMBL document CHEMBL1137720, “New acyclic nucleosides analogues as potential analgesic, anti-inflammatory, anti-oxidant and anti-microbial derived from pyrimido[4,5-b]quinolines” (2009).
